Test results as given in ChEMBL document CHEMBL1926655, “Electron-donating para-methoxy converts a benzamide-isoquinoline derivative into a highly Sigma-2 receptor selective ligand” (Bioorg Med Chem, 2011).
Calls of active or inactive are those of the source. The rule behind the calls is not given here.

How the values were obtained:
[1] = target: Sigma non-opioid intracellular receptor 1 (Rattus norvegicus, UniProt Q9R0C9); assay: Displacement of (+)-[3H]pentazocine from sigma 1 receptor in rat liver membrane after 1.5 hrs by scintillation counting; type: cell membranes
Sigma non-opioid intracellular receptor 1, sequence (Q9R0C9 whole entry): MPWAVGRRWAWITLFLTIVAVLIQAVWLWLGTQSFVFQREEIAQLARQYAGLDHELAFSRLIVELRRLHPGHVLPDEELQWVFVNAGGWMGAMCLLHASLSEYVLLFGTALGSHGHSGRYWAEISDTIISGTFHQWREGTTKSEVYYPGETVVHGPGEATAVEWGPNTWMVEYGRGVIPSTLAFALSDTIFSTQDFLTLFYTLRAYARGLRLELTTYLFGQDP
In short: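 Rat liver membranes (~50 μg total protein per reaction) incubated with 10 nM [³H]-(+)-pentazocine and serial dilutions of compound (stocks in DMSO) for 1.5 h at 32°C. […] Filtered through polyethyleneimine-pretreated GF/B filters, bound radioactivity counted by liquid scintillation. One-site competition fit, Ki by Cheng-Prusoff.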

[2] = organism: Rattus norvegicus; assay: Selectivity ratio of Ki for rat sigma 1 receptor to Ki for rat sigma 2 receptor
In short: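 Ratio of Ki values from rat liver membrane competition binding: σ1 with 10 nM [³H]-(+)-pentazocine, σ2 with 10 nM [³H]-DTG plus 100 nM (+)-pentazocine; 1.5 h at 32°C, filtration and scintillation counting, Ki by Cheng-Prusoff.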

[3] = Displacement of [3H]ditolylguanidine from sigma 2 receptor in rat liver membrane after 1.5 hrs by scintillation counting in presence of sigma 1 blocker (+)-pentazocine; type: cell membranes
In short: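 Rat liver membranes (~50 μg total protein per reaction) in 50 mM Tris-HCl pH 8.0 with 10 nM [³H]-DTG plus 100 nM cold (+)-pentazocine to mask σ1 sites. […] Filtration on PEI-pretreated GF/B, scintillation counting, one-site competition fit, Ki via Cheng-Prusoff.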

[4] = test system: RT-4; assay: Displacement of [125I]IAF from sigma 2 receptor in human RT4 cells at 10 uM after 30 mins preincubation by photoaffinity labeling experiment; type: cell-based
In short: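 Fresh membranes from sonicated RT4 human bladder papilloma cells (200 μg protein per reaction) preincubated with compound in 50 mM Tris pH 7.4, 30 min, 32°C. Then 1 nM [¹²⁵I]-IAF (final 1% ethyl acetate) added for 30 min at 32°C, photoactivated 6 sec with mercury lamp, quenched in SDS/β-mercaptoethanol sample buffer; labeled receptor bands examined.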

Row | SMILES | Ki [1] [µM] | Ratio Ki [2] | Ki [3] [µM] | Activity [4]
1 | COc1cc2c(cc1OC)CN(CCCCNC(=O)c1cccc(OC)c1O)CC2 | 67.8 | 48.4 | 1.4 | 
2 | COc1cccc(C(=O)NCCCCN2CCc3ccc([N+](=O)[O-])cc3C2)c1OC | 7.87 | 0.61 | 12.9 | inactive
3 | COc1c(I)ccc(C(=O)NCCCCN2CCc3ccc([N+](=O)[O-])cc3C2)c1O | 74.7 | 86.2 | 0.867 | 
4 | COc1cc2c(cc1OC)CN(CCCCNC(=O)c1cccc([N+](=O)[O-])c1)CC2 | 1210 |  | > 10000 | 
5 | O=C1c2ccccc2C(=O)N1CCCCN1CCc2ccc([N+](=O)[O-])cc2C1 | 0.0875 | 4.12 | 0.0213 | Active
6 | COc1cc2c(cc1OC)CN(CCCCNC(=O)c1ccccc1)CC2 | > 10000 |  | 5.29 | 
7 | COc1cc2c(cc1OC)CN(CCCCNC(=O)c1ccc([N+](=O)[O-])cc1)CC2 | 14.7 | 0.096 | 152 | 
8 | COc1ccc(C(=O)NCCCCN2CCc3ccc([N+](=O)[O-])cc3C2)c(OC)c1OC | 10.3 | 385 | 0.0268 | 
9 | COc1cccc(C(=O)NCCCCN2CCc3ccc([N+](=O)[O-])cc3C2)c1O | 11.2 | 2.8 | 4 | 
10 | O=C(CCCN1CCC(O)(c2ccc(Cl)cc2)CC1)c1ccc(F)cc1 |  |  |  | Active
